Measurements reported in ChEMBL document CHEMBL5696442, “Discovery of type II inhibitors of TGFβ-activated kinase 1 (TAK1) and mitogen-activated protein kinase kinase kinase kinase 2 (MAP4K2)” (J Med Chem, 2015).

What was measured:
[1] = target: Serine/threonine-protein kinase 10 (Homo sapiens) (UniProt O94804); test: Inhibition of LOK Lys1 labeling site in human A-375 cells at 0.5 uM by KiNativ Profiling analysis relative to control; format: cell-based
[2] = target: Mitogen-activated protein kinase 9 (Homo sapiens, UniProt P45984); test: Inhibition of JNK2 Lys2 labeling site in human A-375 cells at 0.5 uM by KiNativ Profiling analysis relative to control; format: cell-based
[3] = target: Casein kinase II subunit alpha (Homo sapiens) (UniProt P68400); test: Inhibition of CK2a1 Protein Kinase Domain in human A-375 cells at 5 uM by KiNativ Profiling analysis relative to control; format: cell-based
Outline: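 Intact A375 melanoma cells were treated with compound at 5 or 0.5 μM, then lysed. Lysate kinases were labeled with a lysine-reactive ATP or ADP-biotin probe (KiNativ). Inhibition is read as protection of each kinase labeling site from probe labeling.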

[4] = target: Glycogen synthase kinase-3 alpha (Homo sapiens) (UniProt P49840); test: Inhibition of GSK3A Lys2 labeling site in human A-375 cells at 5 uM by KiNativ Profiling analysis relative to control; format: cell-based
[5] = target: Serine/threonine-protein kinase tousled-like 2 (Homo sapiens) (UniProt Q86UE8); test: Inhibition of TLK2 Lys1 labeling site in human A-375 cells at 5 uM by KiNativ Profiling analysis relative to control; format: cell-based
[6] = target: T1, Serine/threonine-protein kinase TBK1 (Homo sapiens) (UniProt Q9UHD2); test: Inhibition of TBK1 Lys2 labeling site in human A-375 cells at 0.5 uM by KiNativ Profiling analysis relative to control; format: cell-based
T1 sequence (whole entry): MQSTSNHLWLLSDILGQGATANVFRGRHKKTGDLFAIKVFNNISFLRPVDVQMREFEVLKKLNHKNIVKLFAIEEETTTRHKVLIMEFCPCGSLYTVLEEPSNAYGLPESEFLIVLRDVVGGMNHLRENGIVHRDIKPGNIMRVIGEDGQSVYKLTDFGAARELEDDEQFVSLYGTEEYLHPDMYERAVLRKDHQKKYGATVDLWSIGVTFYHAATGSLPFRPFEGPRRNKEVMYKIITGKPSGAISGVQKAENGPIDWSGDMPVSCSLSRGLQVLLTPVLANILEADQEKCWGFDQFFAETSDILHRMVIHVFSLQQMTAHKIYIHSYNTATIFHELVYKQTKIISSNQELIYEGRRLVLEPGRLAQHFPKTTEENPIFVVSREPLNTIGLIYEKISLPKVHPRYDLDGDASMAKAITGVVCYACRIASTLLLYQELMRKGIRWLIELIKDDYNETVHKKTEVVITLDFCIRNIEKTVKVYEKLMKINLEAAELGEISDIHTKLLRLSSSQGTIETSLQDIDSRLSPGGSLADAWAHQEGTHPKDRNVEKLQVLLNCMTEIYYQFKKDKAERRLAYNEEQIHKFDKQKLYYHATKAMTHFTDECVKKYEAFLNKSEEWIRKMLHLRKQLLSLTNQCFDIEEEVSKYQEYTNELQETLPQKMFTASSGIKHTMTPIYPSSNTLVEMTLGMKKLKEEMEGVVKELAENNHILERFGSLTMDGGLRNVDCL

[7] = target: Serine/threonine-protein kinase PLK1 (Homo sapiens) (UniProt P53350); test: Inhibition of PLK1 Lys1 labeling site in human A-375 cells at 0.5 uM by KiNativ Profiling analysis relative to control; format: cell-based
[8] = target: Casein kinase I isoform epsilon (Homo sapiens) (UniProt P49674); test: Inhibition of CK1epsilon Lys2 labeling site in human A-375 cells at 0.05 uM by KiNativ Profiling analysis relative to control; format: cell-based
[9] = target: T2, Ephrin type-B receptor 2 (Homo sapiens) (UniProt P29323); test: Inhibition of EphB2 ACT labeling site in human A-375 cells at 0.05 uM by KiNativ Profiling analysis relative to control; format: cell-based
T2 sequence (whole entry): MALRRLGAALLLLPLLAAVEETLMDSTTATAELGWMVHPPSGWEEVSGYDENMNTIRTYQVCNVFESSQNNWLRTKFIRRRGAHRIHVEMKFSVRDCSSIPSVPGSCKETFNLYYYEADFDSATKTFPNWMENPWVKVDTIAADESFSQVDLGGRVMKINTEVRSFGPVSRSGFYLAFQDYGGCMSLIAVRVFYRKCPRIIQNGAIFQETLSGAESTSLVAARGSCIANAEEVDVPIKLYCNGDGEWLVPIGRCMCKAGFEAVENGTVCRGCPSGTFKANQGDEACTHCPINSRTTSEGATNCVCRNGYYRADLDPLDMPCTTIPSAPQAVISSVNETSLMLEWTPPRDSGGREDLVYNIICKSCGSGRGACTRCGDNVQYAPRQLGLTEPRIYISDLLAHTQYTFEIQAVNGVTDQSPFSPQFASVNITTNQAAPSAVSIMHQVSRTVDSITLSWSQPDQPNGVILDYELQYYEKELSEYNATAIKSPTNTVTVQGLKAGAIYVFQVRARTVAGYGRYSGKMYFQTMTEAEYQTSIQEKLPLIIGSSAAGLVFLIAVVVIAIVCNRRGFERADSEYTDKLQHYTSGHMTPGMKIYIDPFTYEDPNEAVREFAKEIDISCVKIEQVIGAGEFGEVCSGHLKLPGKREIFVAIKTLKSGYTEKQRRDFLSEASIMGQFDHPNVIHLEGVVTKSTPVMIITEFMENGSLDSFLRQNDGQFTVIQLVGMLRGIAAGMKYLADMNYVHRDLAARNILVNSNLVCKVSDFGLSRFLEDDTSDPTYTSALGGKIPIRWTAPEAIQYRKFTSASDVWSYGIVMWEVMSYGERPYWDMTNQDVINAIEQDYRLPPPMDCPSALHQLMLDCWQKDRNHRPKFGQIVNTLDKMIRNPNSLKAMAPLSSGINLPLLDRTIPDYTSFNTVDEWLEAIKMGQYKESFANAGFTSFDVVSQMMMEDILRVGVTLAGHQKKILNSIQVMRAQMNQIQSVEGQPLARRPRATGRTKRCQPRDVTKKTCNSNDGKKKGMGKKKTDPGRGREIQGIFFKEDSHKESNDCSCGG

[10] = target: Interleukin-1 receptor-associated kinase 1 (Homo sapiens) (UniProt P51617); test: Inhibition of IRAK1 Lys2 labeling site in human A-375 cells at 0.05 uM by KiNativ Profiling analysis relative to control; format: cell-based
[11] = Inhibition of KHS1 Lys1 labeling site in human A-375 cells at 0.05 uM by KiNativ Profiling analysis relative to control; settings: condition cancer
[12] = target: RAF proto-oncogene serine/threonine-protein kinase (Homo sapiens, UniProt P04049); test: Inhibition of RAF1 Lys2 labeling site in human A-375 cells at 0.05 uM by KiNativ Profiling analysis relative to control; format: cell-based
[13] = target: 3-phosphoinositide-dependent protein kinase 1 (Homo sapiens) (UniProt O15530); test: Inhibition of PDK1 Protein Kinase Domain in human A-375 cells at 5 uM by KiNativ Profiling analysis relative to control
Sequence of 3-phosphoinositide-dependent protein kinase 1 (Homo sapiens) (O15530 whole entry, looked up, the tested form may be a part): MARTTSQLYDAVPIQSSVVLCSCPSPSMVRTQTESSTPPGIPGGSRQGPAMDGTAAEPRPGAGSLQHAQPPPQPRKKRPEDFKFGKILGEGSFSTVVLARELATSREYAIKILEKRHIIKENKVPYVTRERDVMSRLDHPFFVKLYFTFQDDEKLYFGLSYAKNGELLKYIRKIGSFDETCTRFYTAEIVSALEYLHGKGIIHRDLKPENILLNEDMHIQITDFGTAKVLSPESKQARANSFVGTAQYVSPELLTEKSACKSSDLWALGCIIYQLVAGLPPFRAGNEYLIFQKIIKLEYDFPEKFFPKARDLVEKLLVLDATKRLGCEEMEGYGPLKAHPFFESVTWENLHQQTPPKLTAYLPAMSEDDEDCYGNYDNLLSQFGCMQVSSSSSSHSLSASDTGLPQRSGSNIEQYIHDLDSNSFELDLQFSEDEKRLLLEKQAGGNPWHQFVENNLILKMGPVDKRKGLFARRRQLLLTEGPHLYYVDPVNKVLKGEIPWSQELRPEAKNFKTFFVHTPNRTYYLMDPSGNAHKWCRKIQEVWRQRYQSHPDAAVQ

Sequence of Mitogen-activated protein kinase 9 (P45984 whole entry, looked up, the tested form may be a part): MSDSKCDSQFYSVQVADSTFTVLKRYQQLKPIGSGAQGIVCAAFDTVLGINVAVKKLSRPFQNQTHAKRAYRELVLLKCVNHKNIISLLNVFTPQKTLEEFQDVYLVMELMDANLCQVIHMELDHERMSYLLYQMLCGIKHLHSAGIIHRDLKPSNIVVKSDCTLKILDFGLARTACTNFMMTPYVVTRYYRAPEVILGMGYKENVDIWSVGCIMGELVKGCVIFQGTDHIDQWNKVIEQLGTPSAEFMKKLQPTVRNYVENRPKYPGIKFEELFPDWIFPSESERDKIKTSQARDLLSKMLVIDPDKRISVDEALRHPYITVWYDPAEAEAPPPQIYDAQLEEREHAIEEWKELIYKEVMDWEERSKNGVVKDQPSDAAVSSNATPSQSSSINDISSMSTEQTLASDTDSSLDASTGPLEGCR
Sequence of RAF proto-oncogene serine/threonine-protein kinase (P04049 whole entry, the tested form may be a part): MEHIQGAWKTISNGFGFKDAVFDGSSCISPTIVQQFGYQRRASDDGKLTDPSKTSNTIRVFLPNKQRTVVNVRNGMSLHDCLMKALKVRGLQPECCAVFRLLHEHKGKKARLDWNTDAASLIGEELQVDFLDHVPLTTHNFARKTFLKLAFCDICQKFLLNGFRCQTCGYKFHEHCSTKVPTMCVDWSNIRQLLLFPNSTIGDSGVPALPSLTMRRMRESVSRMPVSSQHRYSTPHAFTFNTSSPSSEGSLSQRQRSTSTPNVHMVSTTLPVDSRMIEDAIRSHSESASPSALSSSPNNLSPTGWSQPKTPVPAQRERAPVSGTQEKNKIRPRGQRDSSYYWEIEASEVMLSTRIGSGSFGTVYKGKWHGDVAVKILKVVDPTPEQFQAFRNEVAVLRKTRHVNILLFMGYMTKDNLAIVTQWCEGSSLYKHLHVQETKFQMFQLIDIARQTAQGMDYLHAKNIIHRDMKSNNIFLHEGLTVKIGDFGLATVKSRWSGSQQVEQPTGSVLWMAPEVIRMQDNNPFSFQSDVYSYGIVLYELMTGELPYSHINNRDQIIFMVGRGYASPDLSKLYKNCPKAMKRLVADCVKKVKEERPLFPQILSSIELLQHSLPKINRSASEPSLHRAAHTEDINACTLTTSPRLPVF
Sequence of Serine/threonine-protein kinase 10 (Homo sapiens) (O94804 whole entry, looked up): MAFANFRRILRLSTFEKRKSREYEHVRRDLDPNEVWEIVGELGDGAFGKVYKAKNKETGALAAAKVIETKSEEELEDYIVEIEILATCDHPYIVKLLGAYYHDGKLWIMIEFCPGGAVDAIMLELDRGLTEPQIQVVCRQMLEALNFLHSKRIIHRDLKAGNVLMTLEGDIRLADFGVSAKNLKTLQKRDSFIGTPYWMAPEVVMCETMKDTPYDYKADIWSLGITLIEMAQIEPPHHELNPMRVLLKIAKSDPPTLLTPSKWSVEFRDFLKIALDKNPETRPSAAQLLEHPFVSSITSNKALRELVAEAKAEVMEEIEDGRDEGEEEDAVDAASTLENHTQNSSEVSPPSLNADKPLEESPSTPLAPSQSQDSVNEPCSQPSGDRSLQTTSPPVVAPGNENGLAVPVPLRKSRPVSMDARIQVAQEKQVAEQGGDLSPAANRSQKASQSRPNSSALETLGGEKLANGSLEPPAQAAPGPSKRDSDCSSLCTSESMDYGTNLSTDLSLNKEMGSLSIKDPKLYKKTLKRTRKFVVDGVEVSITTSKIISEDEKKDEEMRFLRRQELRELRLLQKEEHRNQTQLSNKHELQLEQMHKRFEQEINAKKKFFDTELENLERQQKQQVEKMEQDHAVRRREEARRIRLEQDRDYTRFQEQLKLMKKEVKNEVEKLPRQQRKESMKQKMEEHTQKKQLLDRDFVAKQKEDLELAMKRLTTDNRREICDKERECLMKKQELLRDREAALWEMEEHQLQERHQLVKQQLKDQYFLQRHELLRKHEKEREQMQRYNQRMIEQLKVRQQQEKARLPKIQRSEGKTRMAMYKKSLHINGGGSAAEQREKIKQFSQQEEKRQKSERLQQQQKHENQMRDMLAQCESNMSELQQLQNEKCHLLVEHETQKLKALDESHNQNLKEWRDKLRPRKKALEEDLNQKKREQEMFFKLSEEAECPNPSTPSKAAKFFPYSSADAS
Sequence of Interleukin-1 receptor-associated kinase 1 (Homo sapiens) (P51617 whole entry, looked up): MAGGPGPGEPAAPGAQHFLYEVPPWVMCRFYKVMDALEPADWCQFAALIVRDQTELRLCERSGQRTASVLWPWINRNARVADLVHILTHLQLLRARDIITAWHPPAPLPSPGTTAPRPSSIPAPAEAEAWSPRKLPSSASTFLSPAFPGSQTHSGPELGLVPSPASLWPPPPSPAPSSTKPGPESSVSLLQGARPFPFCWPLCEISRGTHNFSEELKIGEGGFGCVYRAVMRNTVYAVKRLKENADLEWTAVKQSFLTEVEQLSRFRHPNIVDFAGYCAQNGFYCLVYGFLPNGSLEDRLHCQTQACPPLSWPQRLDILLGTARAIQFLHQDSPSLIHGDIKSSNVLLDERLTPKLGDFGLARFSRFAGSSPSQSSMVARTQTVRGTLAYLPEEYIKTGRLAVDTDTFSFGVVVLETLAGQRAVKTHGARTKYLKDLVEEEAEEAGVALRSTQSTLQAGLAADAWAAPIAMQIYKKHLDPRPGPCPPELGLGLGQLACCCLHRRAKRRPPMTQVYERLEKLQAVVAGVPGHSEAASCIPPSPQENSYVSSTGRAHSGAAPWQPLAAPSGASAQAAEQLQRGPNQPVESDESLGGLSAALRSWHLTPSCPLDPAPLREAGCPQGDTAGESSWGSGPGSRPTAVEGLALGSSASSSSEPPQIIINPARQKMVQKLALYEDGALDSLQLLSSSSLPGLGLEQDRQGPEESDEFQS
Sequence of Glycogen synthase kinase-3 alpha (Homo sapiens) (P49840 2-483 limits assumed): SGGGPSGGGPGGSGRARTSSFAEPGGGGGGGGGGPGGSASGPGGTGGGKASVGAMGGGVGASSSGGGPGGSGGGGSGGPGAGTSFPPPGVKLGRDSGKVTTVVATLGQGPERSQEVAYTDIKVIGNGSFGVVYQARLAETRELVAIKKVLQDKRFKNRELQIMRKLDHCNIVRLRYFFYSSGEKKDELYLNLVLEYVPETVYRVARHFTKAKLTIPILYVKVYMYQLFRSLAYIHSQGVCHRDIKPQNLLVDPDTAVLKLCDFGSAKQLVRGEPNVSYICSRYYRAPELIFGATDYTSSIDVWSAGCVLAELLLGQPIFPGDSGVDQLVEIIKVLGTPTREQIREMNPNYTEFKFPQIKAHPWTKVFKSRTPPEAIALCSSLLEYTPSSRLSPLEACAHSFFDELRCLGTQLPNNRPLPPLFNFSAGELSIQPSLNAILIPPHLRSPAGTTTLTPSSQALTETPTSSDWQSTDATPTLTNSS
Sequence of Casein kinase I isoform epsilon (Homo sapiens) (P49674 whole entry, looked up, canonical isoform): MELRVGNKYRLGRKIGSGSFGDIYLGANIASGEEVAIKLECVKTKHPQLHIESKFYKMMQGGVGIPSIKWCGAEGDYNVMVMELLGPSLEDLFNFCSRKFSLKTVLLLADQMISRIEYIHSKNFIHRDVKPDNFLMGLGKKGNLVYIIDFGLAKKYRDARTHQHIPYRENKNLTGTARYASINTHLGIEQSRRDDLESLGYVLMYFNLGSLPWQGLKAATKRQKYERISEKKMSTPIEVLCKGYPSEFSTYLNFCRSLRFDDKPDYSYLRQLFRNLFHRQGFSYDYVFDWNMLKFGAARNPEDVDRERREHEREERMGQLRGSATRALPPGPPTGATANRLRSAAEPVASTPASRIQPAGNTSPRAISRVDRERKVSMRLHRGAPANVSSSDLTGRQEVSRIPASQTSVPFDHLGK
Sequence of Serine/threonine-protein kinase tousled-like 2 (Homo sapiens) (Q86UE8 whole entry, looked up): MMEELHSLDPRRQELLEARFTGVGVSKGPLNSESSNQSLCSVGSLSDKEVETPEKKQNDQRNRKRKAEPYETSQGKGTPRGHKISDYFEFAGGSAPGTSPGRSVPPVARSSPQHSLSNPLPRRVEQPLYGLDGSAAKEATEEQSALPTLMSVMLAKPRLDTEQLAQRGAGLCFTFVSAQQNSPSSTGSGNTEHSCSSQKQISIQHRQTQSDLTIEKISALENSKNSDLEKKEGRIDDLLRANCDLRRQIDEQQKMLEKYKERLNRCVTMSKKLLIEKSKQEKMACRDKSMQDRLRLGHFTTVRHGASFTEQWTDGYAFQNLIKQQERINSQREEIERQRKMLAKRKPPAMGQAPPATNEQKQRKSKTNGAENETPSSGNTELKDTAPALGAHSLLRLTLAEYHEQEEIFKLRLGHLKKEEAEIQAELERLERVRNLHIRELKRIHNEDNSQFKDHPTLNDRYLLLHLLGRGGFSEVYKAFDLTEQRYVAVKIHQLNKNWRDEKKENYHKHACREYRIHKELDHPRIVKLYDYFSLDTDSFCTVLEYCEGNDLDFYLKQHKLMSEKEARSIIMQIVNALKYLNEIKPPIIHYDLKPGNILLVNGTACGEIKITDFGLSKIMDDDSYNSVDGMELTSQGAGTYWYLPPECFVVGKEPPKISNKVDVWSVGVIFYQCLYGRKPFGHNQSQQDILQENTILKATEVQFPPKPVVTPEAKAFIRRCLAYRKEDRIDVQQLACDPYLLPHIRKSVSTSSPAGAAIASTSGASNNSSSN

CCN1CCN(Cc2ccc(NC(=O)c3ccc(C)c(/C=C/c4cnc5[nH]ccc5c4OC)c3)cc2C(F)(F)F)CC1
inhibition [1]: 60.7% | inhibition [2]: 40.6% | inhibition [3]: 1% | inhibition [4]: 31.7% | inhibition [5]: 27.5% | inhibition [6]: 16.9% | inhibition [7]: -5.2% | inhibition [8]: -9.6% | inhibition [9]: 36.9% | inhibition [10]: -9.4% | inhibition at 0.05 µM [11]: 29.4% | inhibition [12]: 63.7% | inhibition [13]: 15.8%

CCN1CCN(Cc2ccc(NC(=O)c3ccc(C)c(Oc4ccnc5[nH]ccc45)c3)cc2C(F)(F)F)CC1
inhibition [1]: 71.7% | inhibition [2]: 73.7% | inhibition [3]: 15.4% | inhibition [4]: 33.7% | inhibition [5]: 17.7% | inhibition [6]: 35.7% | inhibition [7]: -3.8% | inhibition [8]: -0.7% | inhibition [9]: 5% | inhibition [10]: 14.2% | inhibition at 0.05 µM [11]: 14.9% | inhibition [12]: 69.8% | inhibition [13]: 9%
